Laboratory results: ChEMBL document CHEMBL4689842, “EUbOPEN Chemogenomics Library wave 1” (2021)
Several values for one entry are separate records, joined by “and”; a condition that tells them apart may be missing. Equal values may be shown once.

Test system: U2OS
Test: Multiplex assay against U2OS
Format: toxicity, cell-based
Details: human
Method in brief: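 Values for tubulin, mitochondrial-mass and membrane-permeability phenotypes are per cents of cells with healthy nuclei. These cells were identified by CellPathfinder machine-learning gating of live cells that had been stained at seeding with Hoechst33342, BioTracker Green Microtubule Cytoskeleton Dye, MitoTracker Red and Annexin V Alexa Fluor 680 and imaged on a CQ1 microscope at 37°C and 5% CO2 after compound addition. The gating first set Hoechst high-intensity objects apart from normal cells, then split normal cells into healthy, pyknosed or fragmented nuclei, and pyknosed cells into mitotic or apoptotic.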

[1] = 12 h, 1 µM, compound concentration 1 uM, replicate 1
[2] = 12 h, 1 µM, compound concentration 1 uM, replicate 2
[3] = 24 h, 1 µM, compound concentration 1 uM, replicate 1
[4] = 24 h, 1 µM, compound concentration 1 uM, replicate 2
[5] = 12 h, 10 µM, compound concentration 10 uM, replicate 1
[6] = 12 h, 10 µM, compound concentration 10 uM, replicate 2
[7] = 24 h, 10 µM, compound concentration 10 uM, replicate 1
[8] = 24 h, 10 µM, compound concentration 10 uM, replicate 2

CC(C)C(=O)Nc1n[nH]c2cc(-c3cccc(NS(=O)(=O)C4CC4)c3)ccc12
Population Apoptotic (%) [1]: 33% and 20%
Population Fragmented Nuclei (%) [1]: 8% and 3%
Population Healthy Nuclei (%) [1]: 88% and 86%
Population Membrane Permeable-Phenotype (%) [1]: 18% and 12%
Population Mitochondria Different-Phenotype (%) [1]: 22% and 20%
Population Mitotic Cells (%) [1]: 66% and 80%
Population Normal (%) [1]: 98% and 95%
Population Pyknosed Nuclei (%) [1]: 3% and 9%
Population Tubulin-Different-Phenotype (%) [1]: 21% and 32%
Total Cell Count [1]: 108 and 215
Population Apoptotic (%) [2]: 25% and 16%
Population Fragmented Nuclei (%) [2]: 11%
Population Healthy Nuclei (%) [2]: 82% and 92%
Population Hoechst High Intensity Objects (%) [2]: 12% and 6%
Population Membrane Permeable-Phenotype (%) [2]: 21% and 10%
Population Mitochondria Different-Phenotype (%) [2]: 42% and 28%
Population Mitotic Cells (%) [2]: 75% and 83%
Population Normal (%) [2]: 87% and 94%
Population Pyknosed Nuclei (%) [2]: 5% and 4%
Population Tubulin-Different-Phenotype (%) [2]: 26% and 18%
Total Cell Count [2]: 122 and 78
Population Apoptotic (%) [3]: 27% and 25%
Population Fragmented Nuclei (%) [3]: 5% and 2%
Population Healthy Nuclei (%) [3]: 90% and 89%
Population Hoechst High Intensity Objects (%) [3]: 2% and 3%
Population Membrane Permeable-Phenotype (%) [3]: 12% and 10%
Population Mitochondria Different-Phenotype (%) [3]: 17% and 24%
Population Mitotic Cells (%) [3]: 72% and 75%
Population Normal (%) [3]: 97% and 96%
Population Pyknosed Nuclei (%) [3]: 4% and 8%
Population Tubulin-Different-Phenotype (%) [3]: 23% and 38%
Total Cell Count [3]: 152 and 246
Population Apoptotic (%) [4]: 18% and 21%
Population Fragmented Nuclei (%) [4]: 4% and 3%
Population Healthy Nuclei (%) [4]: 82% and 88%
Population Hoechst High Intensity Objects (%) [4]: 8% and 4%
Population Mitochondria Different-Phenotype (%) [4]: 41% and 31%
Population Mitotic Cells (%) [4]: 81% and 78%
Population Normal (%) [4]: 91% and 95%
Population Pyknosed Nuclei (%) [4]: 12% and 7%
Population Tubulin-Different-Phenotype (%) [4]: 35%
Total Cell Count [4]: 144 and 96

Cn1cncc1[C@@](O)(COc1ccc(C#N)cc1-c1ccc(OC(F)(F)F)cc1)c1ccc(C#N)cc1 [A-108]
Population Apoptotic (%) [5]: 38% and 53%
Population Healthy Nuclei (%) [5]: 70% and 84%
Population Hoechst High Intensity Objects (%) [5]: 3%
Population Membrane Permeable-Phenotype (%) [5]: 31% and 17%
Population Mitochondria Different-Phenotype (%) [5]: 42% and 25%
Population Mitotic Cells (%) [5]: 61% and 46%
Population Normal (%) [5]: 96%
Population Pyknosed Nuclei (%) [5]: 17% and 11%
Total Cell Count [5]: 188 and 136
Population Apoptotic (%) [6]: 43% and 50%
Population Healthy Nuclei (%) [6]: 60% and 90%
Population Hoechst High Intensity Objects (%) [6]: 19% and 8%
Population Mitochondria Different-Phenotype (%) [6]: 63% and 21%
Population Mitotic Cells (%) [6]: 56% and 50%
Population Normal (%) [6]: 80% and 91%
Total Cell Count [6]: 101 and 164
Population Fragmented Nuclei (%) [7]: 8% and 3%
Population Healthy Nuclei (%) [7]: 74% and 86%
Population Hoechst High Intensity Objects (%) [7]: 2% and 4%
Population Membrane Permeable-Phenotype (%) [7]: 29% and 11%
Population Mitochondria Different-Phenotype (%) [7]: 37% and 20%
Population Mitotic Cells (%) [7]: 28% and 77%
Population Normal (%) [7]: 97% and 95%
Population Pyknosed Nuclei (%) [7]: 17% and 10%
Total Cell Count [7]: 190 and 184
Population Apoptotic (%) [8]: 80% and 45%
Population Fragmented Nuclei (%) [8]: 18%
Population Healthy Nuclei (%) [8]: 55% and 85%
Population Hoechst High Intensity Objects (%) [8]: 7%
Population Mitochondria Different-Phenotype (%) [8]: 75% and 28%
Population Mitotic Cells (%) [8]: 19% and 54%
Population Normal (%) [8]: 92%
Population Tubulin-Different-Phenotype (%) [8]: 73% and 25%
Total Cell Count [8]: 88 and 199
